For assay [1], the target named is T1, Epidermal growth factor receptor (Homo sapiens, UniProt P00533). Particulars: 10 uM.
Assay [2] deals with T1, Epidermal growth factor receptor. Briefly: In vitro inhibition of intrinsic tyrosine protein kinase activity of the Epidermal growth factor receptor using […]. In short, it runs like this: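 Enzyme source was ER 22 membranes purified on 32% sucrose. Reaction buffer: 20 mM Hepes pH 7.4, 1 mM MnCl2, 0.1 mg/mL BSA, 100 ng/mL EGF. Receptor was preincubated with EGF for 10 min at room temperature, then inhibitor was added. It was stopped with TCA; supernatant was spotted on phosphocellulose paper, washed in phosphoric acid and counted by scintillation.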

Assay [3] shares this target. Particulars: 5 uM.
Assay [4] has the same target. Particulars: 10 uM. This is another data set of the same source.
Assay [5] has the same target. Briefly: Inhibition of Epidermal growth factor receptor activity against […] at 10 uM.
For assay [6] the target is unchanged. The settings on record: 10 uM. The source holds these as a separate data set.
Assay [7] has the same target. Particulars: 5 uM. This is another data set of the same source.
Assay [8] has the same target. Particulars: 10 uM. The source holds these as a separate data set.
For assay [9] the target is unchanged. The settings on record: 1.25 uM.

Structures are written as SMILES. A value given as a limit tells only on which side of the number the result lay.

T1 sequence (P00533 whole entry): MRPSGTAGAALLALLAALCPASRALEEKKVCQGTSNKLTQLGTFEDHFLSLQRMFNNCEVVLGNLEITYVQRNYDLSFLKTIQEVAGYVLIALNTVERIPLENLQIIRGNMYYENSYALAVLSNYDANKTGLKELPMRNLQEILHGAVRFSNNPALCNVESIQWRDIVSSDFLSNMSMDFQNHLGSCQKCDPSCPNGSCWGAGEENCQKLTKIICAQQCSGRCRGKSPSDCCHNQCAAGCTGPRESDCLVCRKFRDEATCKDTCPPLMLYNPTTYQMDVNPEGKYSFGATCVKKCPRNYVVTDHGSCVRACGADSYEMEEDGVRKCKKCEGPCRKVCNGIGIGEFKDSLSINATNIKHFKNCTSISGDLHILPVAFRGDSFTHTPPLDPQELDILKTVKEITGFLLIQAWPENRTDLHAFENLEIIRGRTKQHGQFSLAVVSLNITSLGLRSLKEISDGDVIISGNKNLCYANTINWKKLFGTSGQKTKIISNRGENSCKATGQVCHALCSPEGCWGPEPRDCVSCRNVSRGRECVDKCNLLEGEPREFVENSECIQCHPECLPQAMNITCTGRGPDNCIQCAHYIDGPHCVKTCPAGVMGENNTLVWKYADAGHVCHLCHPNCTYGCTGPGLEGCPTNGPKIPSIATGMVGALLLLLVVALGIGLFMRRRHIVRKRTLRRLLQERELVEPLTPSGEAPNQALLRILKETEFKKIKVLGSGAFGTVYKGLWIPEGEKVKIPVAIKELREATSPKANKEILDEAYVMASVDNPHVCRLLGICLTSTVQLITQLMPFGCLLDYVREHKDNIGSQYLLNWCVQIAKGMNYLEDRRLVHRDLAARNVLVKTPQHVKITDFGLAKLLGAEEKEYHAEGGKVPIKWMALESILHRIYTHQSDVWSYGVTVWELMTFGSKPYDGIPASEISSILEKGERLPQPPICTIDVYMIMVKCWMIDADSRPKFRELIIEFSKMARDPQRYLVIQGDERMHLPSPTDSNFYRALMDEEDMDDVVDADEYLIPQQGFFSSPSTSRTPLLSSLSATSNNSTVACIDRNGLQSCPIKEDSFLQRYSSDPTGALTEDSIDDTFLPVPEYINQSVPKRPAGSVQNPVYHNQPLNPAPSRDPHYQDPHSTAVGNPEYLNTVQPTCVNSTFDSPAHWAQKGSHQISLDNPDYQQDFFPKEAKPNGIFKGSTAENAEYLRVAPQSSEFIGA

As for `O=C(O)c1ccc(-c2cc(O)cc(-c3ccccc3)c2)cc1`, the inhibition (usually the share of the control response that was lost under treatment) in assay [1] turned out to be 9%.

Turning to `O=C(NCc1ccccc1)c1ccc(-c2cccc(-c3ccccc3)c2O)cc1`, the IC50 (as a rule, the concentration at which inhibition is half-maximal) in assay [2] is greater than 5 µM. `CC(COC(=O)c1ccc(-c2cc(O)cc(-c3ccccc3)c2)cc1)CC(C)(C)C` (stereo not drawn) had an inhibition in [1] of 15%.

On to `COC(=O)c1ccc(-c2ccc(C(C)(C)C)cc2O)cc1`, for which the inhibition in [1] is 6%.

Take `CC(C)(C)c1cc(O)cc(-c2ccc(C(=O)NCc3ccccc3)cc2)c1`: the IC50 in assay [2] is greater than 5 µM. Consider `COCOc1cc(-c2ccccc2)ccc1-c1ccc(C(=O)OCC(C)CC(C)(C)C)cc1` (stereo not drawn), for which the IC50 in assay [2] is greater than 20 µM. For the same compound, the inhibition in assay [3] is 10%. Take `COCOc1c(-c2ccccc2)cccc1-c1ccc(C(=O)OCC(C)CC(C)(C)C)cc1` (stereo not drawn): in [4], the inhibition was determined as 16%. Turning to `COCOc1cc(C(C)(C)C)ccc1-c1ccc(C(=O)OC)cc1`, the IC50 in assay [5] was greater than 10 µM. For `COC(=O)c1ccc(-c2cccc(-c3ccccc3)c2O)cc1`, in assay [2], the IC50 was greater than 20 µM.

In assay [2], `CC(C)(C)c1ccc(-c2ccc(C(=O)NCc3ccccc3)cc2)c(O)c1` gave an IC50 greater than 5 µM. This compound gave an inhibition in assay [6] of 57%. For the compound `CC(C)(C)c1ccc(-c2ccc(C(=O)O)cc2)c(O)c1`, the IC50 in assay [2] is greater than 10 µM.

The compound `COCOc1cc(-c2ccccc2)ccc1-c1ccc(C(=O)NCc2ccccc2)cc1` showed an IC50 in [2] greater than 1 µM. Turning to `CC(C)(C)c1cc(O)cc(-c2ccc(C(=O)O)cc2)c1`, the 50% inhibitory concentration (IC50) in assay [2] is greater than 50 µM. Regarding `O=C(NCc1ccccc1)c1ccc(-c2ccc(-c3ccccc3)cc2O)cc1`, the IC50 in [2] is greater than 1 µM.

In the case of `COCOc1cc(C(C)(C)C)ccc1-c1ccc(C(=O)NCc2ccccc2)cc1`, in assay [7], the inhibition is 47%. Besides, in assay [2], the IC50 is greater than 5 µM.

As for `CC(COC(=O)c1ccc(-c2ccc(C(C)(C)C)cc2O)cc1)CC(C)(C)C` (stereo not drawn), the values for the inhibition in assay [3] and in [1] were 25% and 3%, respectively. For the compound `CC(COC(=O)c1ccc(-c2ccc(-c3ccccc3)cc2O)cc1)CC(C)(C)C` (stereo not drawn), the inhibition in assay [4] came to 3%; in assay [3], 27%.

`CC(COC(=O)c1ccc(-c2cccc(-c3ccccc3)c2O)cc1)CC(C)(C)C` (stereo not drawn) had an inhibition in assay [4] of 11%. In [2], `COCOc1cc(C(C)(C)C)ccc1-c1ccc(C(=O)OCC(C)CC(C)(C)C)cc1` (stereo not drawn) registered an IC50 greater than 50 µM. In the case of `CC(COC(=O)c1ccc(-c2cc(O)cc(C(C)(C)C)c2)cc1)CC(C)(C)C` (stereo not drawn), in assay [1], the inhibition amounted to 10%. Turning to `COCOc1cc(-c2ccccc2)ccc1-c1ccc(C(=O)O)cc1`, the inhibition in assay [4] amounted to 8%. In the case of `COC(=O)c1ccc(-c2cc(O)cc(C(C)(C)C)c2)cc1`, in assay [2], the IC50 is greater than 10 µM.

Turning to `CC(C)(C)c1cc(O)cc(-c2ccc(CO)cc2)c1`, the IC50 in assay [2] was greater than 10 µM. In assay [8], this compound came in with an inhibition of 21%. Take `COC(=O)c1ccc(-c2ccc(-c3ccccc3)cc2O)cc1`: the inhibition in [9] came out at 41%. In [2], this compound returned a half-maximal inhibitory concentration (IC50) of 14 µM. `O=C(NCc1ccccc1)c1ccc(-c2cc(O)cc(-c3ccccc3)c2)cc1` gave an inhibition in assay [1] of 5%. In turn, `COCOc1cc(-c2ccccc2)ccc1-c1ccc(C(=O)OC)cc1` came in with an inhibition in assay [4] of 2%.

Source of the values: ChEMBL document CHEMBL1128699, “Inhibition of the EGF-stimulated cellular proliferation of ER 22 cells by hydroxybiphenyl derivatives” (J Med Chem, 1995).
